From ChEMBL document CHEMBL1154924, “Carbonic anhydrase activators: Activation of the beta-carbonic anhydrase from the pathogenic yeast Candida glabrata with amines and amino acids” (Bioorg Med Chem Lett, 2010)

How the values were obtained:
[1] = molecular target: T1, Carbonic anhydrase (Candida glabrata CBS 138) (UniProt Q6FTL6); test: Activation of Candida glabrata recombinant carbonic anhydrase by stopped flow CO2 hydration method; conditions: Nakaseomyces glabratus
T1 sequence (whole entry): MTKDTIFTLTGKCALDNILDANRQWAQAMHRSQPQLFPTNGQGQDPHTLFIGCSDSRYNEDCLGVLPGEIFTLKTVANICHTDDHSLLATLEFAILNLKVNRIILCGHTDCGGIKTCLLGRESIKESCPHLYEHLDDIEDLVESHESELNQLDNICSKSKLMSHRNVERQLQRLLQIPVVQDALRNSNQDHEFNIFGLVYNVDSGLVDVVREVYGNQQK
In short: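 Recombinant yeast enzyme; stopped-flow CO2 hydration at 25 °C in 20 mM Tris (pH 8.3) and 20 mM NaClO4, with 0.2 mM phenol red read at 557 nm over 10 s. CO2 was 1.7–17 mM. Activators came from 10 mM aqueous stocks and were preincubated 15 min at room temperature with enzyme. Uncatalyzed rates were subtracted. KA was fitted from catalytic enhancement versus activator concentration; mean ± standard error of three assays.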

[2] = molecular target: T2, Carbonic anhydrase (Methanobacterium thermoautotrophicum) (UniProt Q50565); test: Activation of archaea Methanobacterium thermoautotrophicum recombinant carbonic anhydrase by stopped flow CO2 hydration method; conditions: Methanothermobacter thermautotrophicus
T2 sequence (whole entry): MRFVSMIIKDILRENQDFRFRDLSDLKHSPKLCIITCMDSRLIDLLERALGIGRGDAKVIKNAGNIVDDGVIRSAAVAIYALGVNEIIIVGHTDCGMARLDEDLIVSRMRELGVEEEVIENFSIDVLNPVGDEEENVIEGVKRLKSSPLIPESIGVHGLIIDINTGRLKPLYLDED

NCCc1c[nH]cn1 = conditions: Homo sapiens
[3] = molecular target: T3, Carbonic anhydrase (Saccharomyces cerevisiae S288c) (UniProt P53615); test: Activation of Saccharomyces cerevisiae recombinant Nce103p by stopped flow CO2 hydration method
T3 sequence (whole entry): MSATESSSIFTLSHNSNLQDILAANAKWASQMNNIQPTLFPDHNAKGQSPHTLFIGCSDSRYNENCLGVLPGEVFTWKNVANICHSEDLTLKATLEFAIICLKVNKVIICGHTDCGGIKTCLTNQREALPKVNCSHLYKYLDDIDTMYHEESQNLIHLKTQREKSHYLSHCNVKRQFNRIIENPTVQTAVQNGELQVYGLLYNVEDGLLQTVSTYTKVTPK

[4] = molecular target: Carbonic anhydrase 2 (Homo sapiens) (UniProt P00918); test: Activation of human recombinant carbonic anhydrase isoenzyme 2 by stopped flow CO2 hydration method

Compound | Ka [1] | Ka [2] | Km (NCCc1c[nH]cn1) | Ka [3] | Ka [4]
NCCc1c[nH]cn1 | 27.4 µM | 76 µM | – | – | –
NCc1ccccn1 | 15 µM | 18.7 µM | – | – | –
Nc1ccc(C[C@H](N)C(=O)O)cc1 | 31.6 µM | 89 µM | – | – | –
N[C@@H](Cc1ccc(O)cc1)C(=O)O | 9.5 µM | 10.5 µM | – | – | –
NCCc1c[nH]c2ccc(O)cc12 | 16.7 µM | 62 µM | – | – | –
Carbonic anhydrase 2 (Homo sapiens) (from UniProt P00918) | – | – | 9.3 mM | – | –
NCCN1CCOCC1 | 10.1 µM | 18.5 µM | – | – | –
N[C@H](Cc1c[nH]cn1)C(=O)O | 21.2 µM | 57 µM | – | – | –
N[C@H](Cc1ccc(O)cc1)C(=O)O | 7.1 µM | 19.2 µM | – | 84 µM | 0.058 µM
CNC[C@@H](O)c1ccc(O)c(O)c1 | 10.8 µM | 11.5 µM | – | – | –
N[C@@H](Cc1c[nH]c2ccccc12)C(=O)O | 22.8 µM | 16.9 µM | – | – | –
NCCc1ccc(O)c(O)c1 | 27.6 µM | 51 µM | – | – | –
N[C@@H](Cc1ccc(O)c(O)c1)C(=O)O | 23.3 µM | 11.4 µM | – | – | –
NCCc1ccccn1 | 16.3 µM | 40 µM | – | – | –
N[C@@H](Cc1c[nH]cn1)C(=O)O | 37 µM | 69 µM | – | – | –
N[C@H](Cc1ccc(O)c(O)c1)C(=O)O | 15.1 µM | 15.6 µM | – | – | –
N[C@H](Cc1c[nH]c2ccccc12)C(=O)O | 12.1 µM | 41 µM | – | – | –
NCCN1CCNCC1 | 14.9 µM | 13.8 µM | – | – | –
